How the values were obtained:
Conditions in all cases: stereoisomer not certain
UniProt Q8VG27 = biological target: T1, UniProt Q8VG27
T1 sequence (whole entry): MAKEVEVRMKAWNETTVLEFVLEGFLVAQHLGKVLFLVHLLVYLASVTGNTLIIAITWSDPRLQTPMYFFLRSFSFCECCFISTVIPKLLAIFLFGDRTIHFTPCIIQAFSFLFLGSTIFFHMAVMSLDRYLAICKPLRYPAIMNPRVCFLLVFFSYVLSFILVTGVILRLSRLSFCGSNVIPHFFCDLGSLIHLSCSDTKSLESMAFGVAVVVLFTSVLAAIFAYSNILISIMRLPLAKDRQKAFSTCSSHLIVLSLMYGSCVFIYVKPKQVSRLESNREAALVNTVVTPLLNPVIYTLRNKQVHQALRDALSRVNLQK
Procedure, shortened: (§1)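 Transient luciferase assays in mammalian cell lines were common, though methods varied by source. The values come from published papers and their supplementary material, with extra details from the original authors when needed. Responsive refers to a measured signal the original authors judged statistically different from baseline, and non-responsive (inactive) to the remainder.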

UniProt Q8VG49 = biological target: T2, UniProt Q8VG49
T2 sequence (whole entry): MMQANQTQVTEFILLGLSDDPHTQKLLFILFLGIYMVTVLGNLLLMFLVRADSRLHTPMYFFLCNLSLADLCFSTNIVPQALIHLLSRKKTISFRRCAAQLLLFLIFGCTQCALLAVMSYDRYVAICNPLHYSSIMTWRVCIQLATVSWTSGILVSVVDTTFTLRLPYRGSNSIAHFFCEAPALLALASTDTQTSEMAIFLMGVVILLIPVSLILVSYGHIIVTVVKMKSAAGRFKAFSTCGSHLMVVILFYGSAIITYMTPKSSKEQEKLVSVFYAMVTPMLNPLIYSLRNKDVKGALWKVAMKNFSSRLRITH
Procedure, shortened: as §1

UniProt Q8VG53 = biological target: T3, UniProt Q8VG53
T3 sequence (whole entry): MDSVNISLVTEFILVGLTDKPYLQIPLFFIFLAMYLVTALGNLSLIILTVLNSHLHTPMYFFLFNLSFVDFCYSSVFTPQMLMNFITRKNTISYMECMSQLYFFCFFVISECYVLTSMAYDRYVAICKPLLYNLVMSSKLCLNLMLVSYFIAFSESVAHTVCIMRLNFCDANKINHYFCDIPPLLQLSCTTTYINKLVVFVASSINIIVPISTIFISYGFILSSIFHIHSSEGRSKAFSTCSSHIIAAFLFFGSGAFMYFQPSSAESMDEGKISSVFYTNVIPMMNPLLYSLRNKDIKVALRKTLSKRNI
Procedure, shortened: as §1

UniProt Q8VG64 = biological target: T4, UniProt Q8VG64
T4 sequence (whole entry): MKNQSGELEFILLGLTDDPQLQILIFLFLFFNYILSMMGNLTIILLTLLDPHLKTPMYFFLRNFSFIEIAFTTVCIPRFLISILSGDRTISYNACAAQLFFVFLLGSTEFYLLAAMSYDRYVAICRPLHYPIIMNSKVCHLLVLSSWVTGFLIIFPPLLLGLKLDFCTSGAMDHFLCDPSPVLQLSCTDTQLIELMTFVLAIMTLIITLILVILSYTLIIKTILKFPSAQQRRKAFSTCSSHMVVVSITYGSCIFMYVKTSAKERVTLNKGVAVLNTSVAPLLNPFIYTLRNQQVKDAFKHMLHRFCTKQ
Procedure, shortened: as §1

UniProt Q8VG77 = biological target: T5, UniProt Q8VG77
T5 sequence (whole entry): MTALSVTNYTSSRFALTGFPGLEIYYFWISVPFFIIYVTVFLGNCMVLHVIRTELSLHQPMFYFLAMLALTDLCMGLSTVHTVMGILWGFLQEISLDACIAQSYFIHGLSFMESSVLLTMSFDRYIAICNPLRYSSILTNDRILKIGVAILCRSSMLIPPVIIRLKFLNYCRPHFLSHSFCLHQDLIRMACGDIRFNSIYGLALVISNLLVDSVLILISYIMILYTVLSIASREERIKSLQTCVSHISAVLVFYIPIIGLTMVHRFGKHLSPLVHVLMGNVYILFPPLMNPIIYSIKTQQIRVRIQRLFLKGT
Procedure, shortened: as §1

UniProt Q8VG96 = biological target: T6, UniProt Q8VG96
T6 sequence (whole entry): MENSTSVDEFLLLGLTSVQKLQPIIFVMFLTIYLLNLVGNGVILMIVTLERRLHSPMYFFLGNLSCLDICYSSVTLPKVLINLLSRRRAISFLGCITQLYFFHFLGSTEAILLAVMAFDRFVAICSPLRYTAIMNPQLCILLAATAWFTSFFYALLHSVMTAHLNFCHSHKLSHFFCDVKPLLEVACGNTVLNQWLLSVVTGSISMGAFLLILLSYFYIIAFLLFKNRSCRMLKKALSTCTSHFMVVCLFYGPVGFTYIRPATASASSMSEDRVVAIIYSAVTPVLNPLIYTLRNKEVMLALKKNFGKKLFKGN
Procedure, shortened: as §1

UniProt Q8VGB9 = biological target: T7, UniProt Q8VGB9
T7 sequence (whole entry): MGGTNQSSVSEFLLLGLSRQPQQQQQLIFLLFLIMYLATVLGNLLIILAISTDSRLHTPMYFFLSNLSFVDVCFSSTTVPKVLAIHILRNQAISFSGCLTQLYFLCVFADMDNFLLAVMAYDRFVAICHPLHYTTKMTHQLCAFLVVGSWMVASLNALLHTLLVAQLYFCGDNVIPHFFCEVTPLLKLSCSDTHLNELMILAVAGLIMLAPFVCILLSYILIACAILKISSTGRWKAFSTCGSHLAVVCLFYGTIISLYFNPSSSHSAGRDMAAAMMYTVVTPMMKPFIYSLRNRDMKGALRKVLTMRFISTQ
Procedure, shortened: as §1

UniProt Q8VGC6 = biological target: T8, UniProt Q8VGC6
T8 sequence (whole entry): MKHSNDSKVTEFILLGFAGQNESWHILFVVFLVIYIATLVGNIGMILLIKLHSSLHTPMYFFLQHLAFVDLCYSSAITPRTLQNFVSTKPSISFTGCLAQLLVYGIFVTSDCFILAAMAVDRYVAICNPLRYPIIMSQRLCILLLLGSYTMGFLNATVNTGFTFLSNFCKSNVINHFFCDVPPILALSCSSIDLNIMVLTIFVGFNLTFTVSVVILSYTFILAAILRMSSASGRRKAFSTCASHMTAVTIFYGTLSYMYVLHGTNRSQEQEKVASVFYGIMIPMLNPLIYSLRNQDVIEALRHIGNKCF
Procedure, shortened: as §1

UniProt Q8VGD7 = biological target: T9, UniProt Q8VGD7
T9 sequence (whole entry): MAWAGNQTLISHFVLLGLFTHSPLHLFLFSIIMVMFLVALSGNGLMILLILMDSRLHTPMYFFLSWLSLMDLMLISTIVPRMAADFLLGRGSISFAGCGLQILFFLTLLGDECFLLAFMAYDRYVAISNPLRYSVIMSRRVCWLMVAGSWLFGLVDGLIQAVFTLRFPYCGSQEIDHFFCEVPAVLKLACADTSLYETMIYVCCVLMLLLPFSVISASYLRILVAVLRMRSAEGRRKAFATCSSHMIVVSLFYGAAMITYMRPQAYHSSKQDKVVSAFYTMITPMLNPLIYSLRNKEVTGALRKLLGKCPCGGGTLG
Procedure, shortened: as §1

UniProt Q8VGH1 = biological target: T10, UniProt Q8VGH1
T10 sequence (whole entry): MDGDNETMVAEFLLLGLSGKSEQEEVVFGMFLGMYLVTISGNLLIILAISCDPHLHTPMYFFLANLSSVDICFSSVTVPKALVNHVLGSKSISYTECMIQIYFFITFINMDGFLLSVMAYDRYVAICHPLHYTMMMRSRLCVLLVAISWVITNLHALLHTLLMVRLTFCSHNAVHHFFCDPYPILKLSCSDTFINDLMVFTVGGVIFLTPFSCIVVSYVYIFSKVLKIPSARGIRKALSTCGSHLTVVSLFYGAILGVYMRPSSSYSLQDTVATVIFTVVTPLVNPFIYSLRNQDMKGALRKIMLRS
Procedure, shortened: as §1

UniProt Q8VGJ1 = biological target: T11, UniProt Q8VGJ1
T11 sequence (whole entry): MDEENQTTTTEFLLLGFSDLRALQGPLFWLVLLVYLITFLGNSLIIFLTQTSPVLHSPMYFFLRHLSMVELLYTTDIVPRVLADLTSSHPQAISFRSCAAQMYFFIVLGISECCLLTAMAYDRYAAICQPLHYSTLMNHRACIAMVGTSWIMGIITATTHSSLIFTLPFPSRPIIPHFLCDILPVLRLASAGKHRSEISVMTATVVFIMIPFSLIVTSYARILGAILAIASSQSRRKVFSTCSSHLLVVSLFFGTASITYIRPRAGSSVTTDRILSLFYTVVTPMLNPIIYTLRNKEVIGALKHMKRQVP
Procedure, shortened: as §1

UniProt Q8VGJ3 = biological target: T12, UniProt Q8VGJ3
T12 sequence (whole entry): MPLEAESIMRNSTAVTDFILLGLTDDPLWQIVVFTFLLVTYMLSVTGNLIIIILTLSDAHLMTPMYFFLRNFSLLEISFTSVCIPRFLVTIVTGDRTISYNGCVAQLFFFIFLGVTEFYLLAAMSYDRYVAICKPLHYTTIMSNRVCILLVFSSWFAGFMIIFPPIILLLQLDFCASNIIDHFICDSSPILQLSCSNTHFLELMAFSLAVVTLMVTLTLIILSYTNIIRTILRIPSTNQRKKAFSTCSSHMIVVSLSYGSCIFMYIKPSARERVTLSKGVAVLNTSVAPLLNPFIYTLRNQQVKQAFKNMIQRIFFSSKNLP
Procedure, shortened: as §1

UniProt Q8VGJ5 = biological target: T13, UniProt Q8VGJ5
T13 sequence (whole entry): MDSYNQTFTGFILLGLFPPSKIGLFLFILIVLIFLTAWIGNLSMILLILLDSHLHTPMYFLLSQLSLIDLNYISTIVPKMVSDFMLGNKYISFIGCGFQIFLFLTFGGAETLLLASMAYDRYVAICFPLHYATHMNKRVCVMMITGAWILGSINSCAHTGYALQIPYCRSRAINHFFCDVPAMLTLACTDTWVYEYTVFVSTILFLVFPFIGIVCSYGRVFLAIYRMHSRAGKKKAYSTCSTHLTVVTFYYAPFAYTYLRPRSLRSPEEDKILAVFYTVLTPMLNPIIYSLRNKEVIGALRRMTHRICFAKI
Procedure, shortened: as §1

UniProt Q8VGL0 = biological target: T14, UniProt Q8VGL0
T14 sequence (whole entry): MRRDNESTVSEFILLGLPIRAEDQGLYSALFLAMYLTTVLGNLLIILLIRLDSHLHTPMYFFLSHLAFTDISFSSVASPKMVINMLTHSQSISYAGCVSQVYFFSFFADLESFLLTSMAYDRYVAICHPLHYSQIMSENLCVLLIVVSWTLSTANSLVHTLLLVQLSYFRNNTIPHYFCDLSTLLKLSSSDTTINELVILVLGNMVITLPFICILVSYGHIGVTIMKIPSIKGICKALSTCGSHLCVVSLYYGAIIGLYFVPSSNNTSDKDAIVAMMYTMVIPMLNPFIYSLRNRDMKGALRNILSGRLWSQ
Procedure, shortened: as §1

UniProt Q8VGL7 = biological target: T15, UniProt Q8VGL7
T15 sequence (whole entry): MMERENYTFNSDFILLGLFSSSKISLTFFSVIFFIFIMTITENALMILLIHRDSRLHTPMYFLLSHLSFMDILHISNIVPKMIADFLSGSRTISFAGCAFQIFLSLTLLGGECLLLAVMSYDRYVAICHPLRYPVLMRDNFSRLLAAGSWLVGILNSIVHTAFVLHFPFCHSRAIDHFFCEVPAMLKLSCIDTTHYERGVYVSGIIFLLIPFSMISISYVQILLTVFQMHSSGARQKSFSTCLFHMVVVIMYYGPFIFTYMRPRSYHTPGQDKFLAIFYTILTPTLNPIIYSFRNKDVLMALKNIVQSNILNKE
Procedure, shortened: as §1

Measured: odorant receptor agonist call

CC12CCC(CC1=O)C2(C)C (stereo not given)
active: UniProt Q8VGD7 | UniProt Q8VGL0
inactive: all other assays above

Source: the M2OR odorant receptor database
